The test system of data set [1] is Mycolicibacterium smegmatis. The data set is described as follows: Antibiofilm activity against Mycobacterium smegmatis mc2 155 ATCC 700084 assessed as dispersion of preformed biofilms measured after 24 hrs by crystal violet reporter assay. In kind it is functional, organism-based. The settings on record: MC2 155 ATCC 700084, 24 h. The method, boiled down:
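Cultures (48 h) diluted to 0.01 in M9 minimal salts with glucose, MgSO4 and CaCl2 in PVC plates. Biofilm grown stationary at 37 °C for 48 h, washed, then fresh medium with compound added for 24 h at 37 °C. Stained with 0.1% crystal violet 30 min, solubilised in 95% ethanol, OD540 read. Media blanks subtracted. Dispersion calculated against untreated biofilm wells. At least three repeats.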
Background: In a reporter assay the amount or activity of a reporter protein is the signal.

The subject of data set [2] is Mycolicibacterium smegmatis. The data set is described as follows: Potentiation of Cefotaxime-induced antibacterial activity against Mycobacterium smegmatis mc2 155 ATCC 700084 assessed as Cefotaxime MIC at 30 uM incubated for 48 hrs by alamarblue dye based broth microdilution method (reference value: 128 ug/ml). In kind it is functional. An outline of the steps:
(§1)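 Inoculum from 48 h cultures set to 5 x 10^5 CFU/mL in 7H9 + ADC and pre-dosed with compound from DMSO stock at fixed concentration. β-lactam two-fold serially diluted from top concentration, with an antibiotic-only control series. Stationary 37 °C for 48 h, then alamarBlue for 8 h. MIC is the lowest blue (non-viable) well. Fold reduction is relative to the antibiotic-only MIC. Duplicates, at least two repeats.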
Background: The colour change of resazurin is a common sign of viable cells or microbes.

Data set [3] relates to Mycolicibacterium smegmatis. The data set is described as follows: Potentiation of oxacillin-induced antibacterial activity against Mycobacterium smegmatis mc2 155 ATCC 700084 assessed as fold reduction in oxacillin MIC at 30 uM incubated for 48 hrs by alamarblue dye based broth microdilution method. In kind it is functional. An outline of the steps: as §1
The subject of data set [4] is Mycolicibacterium smegmatis. Kind of data set: Potentiation of Cefotaxime-induced antibacterial activity against Mycobacterium smegmatis mc2 155 ATCC 700084 assessed as fold reduction in Cefotaxime MIC at 30 uM incubated for 48 hrs by alamarblue dye based broth microdilution method. The class given is functional. The method, boiled down: as §1
Data set [5] concerns Mycolicibacterium smegmatis. The data set is described as follows: Potentiation of Ampicillin-induced antibacterial activity against Mycobacterium smegmatis mc2 155 ATCC 700084 assessed as Ampicillin MIC at 30 uM incubated for 48 hrs by alamarblue dye based broth microdilution method (reference value: 128 ug/ml). In kind it is functional. An outline of the steps: as §1
The subject of data set [6] is Mycolicibacterium smegmatis. The data set is described as follows: Antibiofilm activity against Mycobacterium smegmatis mc2 155 ATCC 700084 assessed as inhibition of biofilm formation measured after 24 hrs by crystal violet reporter assay. The class given is functional, organism-based. Particulars: MC2 155 ATCC 700084, 24 h.
Data set [7] concerns Mycolicibacterium smegmatis. Kind of data set: Potentiation of Ceftazidime-induced antibacterial activity against Mycobacterium smegmatis mc2 155 ATCC 700084 assessed as Ceftazidime MIC at 30 uM incubated for 48 hrs by alamarblue dye based broth microdilution method (reference value: 512 ug/ml). In kind it is functional. The method, boiled down: as §1
Data set [8] deals with Mycolicibacterium smegmatis. Kind of data set: Antibacterial activity against Mycobacterium smegmatis mc2 155 ATCC 700084 assessed as inhibition of bacterial growth incubated for 48 hrs by alamarblue dye based broth microdilution method. In kind it is functional. An outline of the steps:
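Inoculum from 48 h cultures set to 5 x 10^5 CFU/mL in 7H9 + ADC. Compound in DMSO two-fold serially diluted from 200 µM top concentration. Stationary 37 °C for 48 h, then alamarBlue for 8 h at 37 °C. MIC is the lowest concentration with no viable bacteria (blue, not pink). Duplicate wells, at least two independent repeats.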

In data set [9] the test system is Mycolicibacterium smegmatis. The data set is described as follows: Potentiation of Ampicillin-induced antibacterial activity against Mycobacterium smegmatis mc2 155 ATCC 700084 assessed as fold reduction in Ampicillin MIC at 30 uM incubated for 48 hrs by alamarblue dye based broth microdilution method. The class given is functional. An outline of the steps: as §1

Data set [10] has as its system Mycolicibacterium smegmatis. The data set is described as follows: Potentiation of Oxacillin-induced antibacterial activity against Mycobacterium smegmatis mc2 155 ATCC 700084 assessed as Oxacillin MIC at 30 uM incubated for 48 hrs by alamarblue dye based broth microdilution method (Rvb =512 ug/ml). The class given is functional. An outline of the steps: as §1
Data set [11] in a line: Hemolytic activity in sheep RBC assessed as hemolysis at 500 uM measured after 1 hr by UV spectrometer analysis. The class given is ADME, cell-based, Ovis aries, Erythrocyte. The settings on record: sheep red blood cells (erythrocytes), read-out: Activity. The method, boiled down: (§2)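 Mechanically defibrinated sheep blood was centrifuged, and the cells were washed and resuspended in PBS three times, then diluted 10-fold. Compound was added from DMSO stock. Controls were 1% Triton X (100% lysis) and PBS (zero lysis). Samples were incubated 1 h at 37 °C with shaking at 200 rpm, then centrifuged. Supernatant was diluted 40-fold in distilled water and read at A540. Run in duplicate, repeated at least twice.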

A short description of data set [12]: Hemolytic activity in sheep RBC assessed as hemolysis at 200 uM measured after 1 hr by UV spectrometer analysis. The class given is ADME, cell-based, Ovis aries, Erythrocyte. The settings on record: sheep red blood cells (erythrocytes), read-out: Activity. The method, boiled down: as §2
Data set [13] has as its system Mycolicibacterium smegmatis. Kind of data set: Potentiation of Cefoxitin-induced antibacterial activity against Mycobacterium smegmatis mc2 155 ATCC 700084 assessed as fold reduction in Cefoxitin MIC at 30 uM incubated for 48 hrs by alamarblue dye based broth microdilution method. In kind it is functional. An outline of the steps:
as §1

Data set [14] has as its system Mycolicibacterium smegmatis. The data set is described as follows: Potentiation of Cefoxitin-induced antibacterial activity against Mycobacterium smegmatis mc2 155 ATCC 700084 assessed as Cefoxitin MIC at 30 uM incubated for 48 hrs by alamarblue dye based broth microdilution method (reference value: 16 ug/ml). The class given is functional. An outline of the steps:
as §1

Data set [15] concerns Mycolicibacterium smegmatis. The data set is described as follows: Potentiation of Ceftazidime-induced antibacterial activity against Mycobacterium smegmatis mc2 155 ATCC 700084 assessed as fold reduction in Ceftazidime MIC at 30 uM incubated for 48 hrs by alamarblue dye based broth microdilution method. In kind it is functional. An outline of the steps: as §1
The subject of data set [16] is Mycolicibacterium smegmatis. The data set is described as follows: Potentiation of Ceftazidime-induced antibacterial activity against Mycobacterium smegmatis mc2 155 ATCC 700084 assessed as Ceftazidime MIC at 60 uM incubated for 48 hrs by alamarblue dye based broth microdilution method (reference value: 512 ug/ml). The class given is functional. The method, boiled down:
as §1

Data set [17] deals with Mycolicibacterium smegmatis. Kind of data set: Potentiation of Cefotaxime-induced antibacterial activity against Mycobacterium smegmatis mc2 155 ATCC 700084 assessed as fold reduction in Cefotaxime MIC at 60 uM incubated for 48 hrs by alamarblue dye based broth microdilution method. The class given is functional. An outline of the steps:
as §1

For data set [18], the system named is Mycolicibacterium smegmatis. The data set is described as follows: Potentiation of Oxacillin-induced antibacterial activity against Mycobacterium smegmatis mc2 155 ATCC 700084 assessed as Oxacillin MIC at 60 uM incubated for 48 hrs by alamarblue dye based broth microdilution method (Rvb =512 ug/ml). The class given is functional. An outline of the steps:
as §1

Data set [19] deals with Mycolicibacterium smegmatis. The data set is described as follows: Potentiation of Cefoxitin-induced antibacterial activity against Mycobacterium smegmatis mc2 155 ATCC 700084 assessed as fold reduction in Cefoxitin MIC at 60 uM incubated for 48 hrs by alamarblue dye based broth microdilution method. In kind it is functional. An outline of the steps:
as §1

Data set [20] has as its system Mycolicibacterium smegmatis. Kind of data set: Potentiation of Ceftazidime-induced antibacterial activity against Mycobacterium smegmatis mc2 155 ATCC 700084 assessed as fold reduction in Ceftazidime MIC at 60 uM incubated for 48 hrs by alamarblue dye based broth microdilution method. In kind it is functional. An outline of the steps:
as §1

Data set [21] relates to Mycolicibacterium smegmatis. The data set is described as follows: Potentiation of Ampicillin-induced antibacterial activity against Mycobacterium smegmatis mc2 155 ATCC 700084 assessed as fold reduction in Ampicillin MIC at 60 uM incubated for 48 hrs by alamarblue dye based broth microdilution method. In kind it is functional. The method, boiled down:
as §1

For data set [22], the system named is Mycolicibacterium smegmatis. The data set is described as follows: Potentiation of Cefoxitin-induced antibacterial activity against Mycobacterium smegmatis mc2 155 ATCC 700084 assessed as Cefoxitin MIC at 60 uM incubated for 48 hrs by alamarblue dye based broth microdilution method (reference value: 16 ug/ml). In kind it is functional. The method, boiled down: as §1

Data set [23] concerns Mycolicibacterium smegmatis. Kind of data set: Potentiation of oxacillin-induced antibacterial activity against Mycobacterium smegmatis mc2 155 ATCC 700084 assessed as fold reduction in oxacillin MIC at 60 uM incubated for 48 hrs by alamarblue dye based broth microdilution method. The class given is functional. The method, boiled down:
as §1

In data set [24] the test system is Mycolicibacterium smegmatis. Kind of data set: Potentiation of Ampicillin-induced antibacterial activity against Mycobacterium smegmatis mc2 155 ATCC 700084 assessed as Ampicillin MIC at 60 uM incubated for 48 hrs by alamarblue dye based broth microdilution method (reference value: 128 ug/ml). In kind it is functional. The method, boiled down: as §1
The subject of data set [25] is Mycolicibacterium smegmatis. Kind of data set: Potentiation of Cefotaxime-induced antibacterial activity against Mycobacterium smegmatis mc2 155 ATCC 700084 assessed as Cefotaxime MIC at 60 uM incubated for 48 hrs by alamarblue dye based broth microdilution method (reference value: 128 ug/ml). In kind it is functional. An outline of the steps:
as §1

Values after ≈ are worked out from the molar mass of the structure shown. Bounds are passed on as bounds.

`Nc1nc(-c2c[nH]c3cc(Br)ccc23)c[nH]1`: in data set [1], the EC50 (commonly the concentration at which the effect is half-maximal) came to 27.9 µM. Also, the minimal inhibitory concentration (MIC) (commonly the lowest concentration found to suppress growth) in data set [2] stood at 128 µg/mL; in [5], 128 µg/mL; in data set [7], 128 µg/mL; in [8], 100 µM (≈ 27.7 µg/mL); in data set [10], 512 µg/mL; in data set [14] it was 16 µg/mL. The “fold change (FC)” value in [3] came out at 0; in [4], 0; in data set [9] it was 0; in data set [13], 0; in data set [15] it was 4. Moreover, the concentration for half-maximal inhibition (IC50) (in general, the concentration needed to halve the response being measured) in data set [6] is 7.5 µM. The hemolysis at 1 h, 500 µM in data set [11] stood at 14%. Besides, the hemolysis at 1 h, 200 µM in data set [12] was found to be 7%.

Turning to `Brc1ccc2[nH]cc(-c3ccnc(NCc4ccccc4)n3)c2c1`, the MIC in data set [16] was 512 µg/mL; in data set [18], 256 µg/mL; in data set [22], 16 µg/mL; in data set [8], at least 200 µM; in data set [24], 64 µg/mL; in data set [25], 64 µg/mL. For the same compound, the “fold change (FC)” value in data set [17] is on record as 2; in data set [19], 0; in data set [20], 0; in data set [21], 2; in data set [23] it was 2. In addition, the EC50 in data set [1] turned out to be 28.3 µM. The half-inhibitory concentration (IC50) in data set [6] is 6.9 µM. The hemolysis at 1 h, 500 µM in [11] was 32%. In addition, the hemolysis at 1 h, 200 µM in data set [12] was found to be 9%.
